High-throughput results as filed in PubChem.
Sampled rows, rich in hits. Any-hit rate of the full collection: about 2.5%.
MBD2 DNA inh: MBD2-methylated oligo binding inhibition; Q9UBB5; TR-FRET, MBD2 binding to methylated oligonucleotide; inhibition, % at 4.4 µM; 370,000 tested, 0.31% active; AID 686964; in the data active = inhibition above about 13%
NS3 helicase inh: HCV NS3 helicase inhibition; NS3 helicase DNA unwinding, Cy5 molecular beacon fluorescence; inhibition, % at 10.9 µM; 290,000 tested, 0.56% active;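 active = inhibition above the mean of all tested compounds plus 3 SD, set per campaign, cut at about 35% in these data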;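 also: 0% = DMSO wells and 100% = thioflavine S control wells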
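Compound dosing – single dose, 10.9 µM nominal final, DMSO 0.8% final · System – NS3 helicase fragment of HCV · Buffer or medium – MOPS pH 6.5, MgCl2, DTT, Tween20, BSA · Signal – Cy5 beacon fluorescence read at start and 1 h · Also added – annealed dual-labelled DNA beacon duplex, ATP-started · Schedule – 1 h at 25 °C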
Pemphigus Ab inh: inhibitors of pemphigus antibody binding to human desmoglein-3; P32926; DSG3-coupled beads, scFv-anti-DSG3-GFP binding, flow cytometry; active compounds read low; binding (percent of control), % at 10 µM; 310,000 tested, 0.48% active;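 active = binding more than 3 SD below its plate's average and above zero; inconclusive = below that plate limit but binding exactly zero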;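 also: hits lower antibody fragment binding to DSG3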
SUMO1-SIM PPI: SUMO1-SIM interaction modulation; P63165; SUMO1 binding to a labelled peptide, TR-FRET, 1 h; inhibition, % at 20 µM; 360,000 tested, 0.33% active; in the data active = inhibition above about 37%
DNMT1 block: blocks human DNA methyltransferase DNMT1; DNMT1 molecular beacon, Hinp1I cleavage, fluorescence; inhibition (reported as % activation of signal), % at 10 µM; 360,000 tested, 0.83% active; AID 588458; in the data active = inhibition above about 50%
UHRF1 MBD2 ctr: UHRF1 methyl-DNA binding inhibition. 370,000 tested, 0.75% active. inhibition, % at 4.4 µM. UHRF1 binding to methylated oligo, TR-FRET. Q96T88; in the data active = inhibition above about 21%;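 also: UHRF1 SRA domain binding a hemimethylated CpG hairpin DNA probe; 0% = median of test compound wells and 100% = reference inhibitor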
DNMT1 interf DR: counter-screen for DNMT1 inhibitors: spectral interference, dose response; shares compounds with DNMT1 block; molecular beacon fluorescence; IC50, µM; 200 tested, under 10 active; call rule not given here
DNMT1 inh conf: DNMT1 inhibition confirmation, single concentration; shares compounds with DNMT1 block; DNMT1 molecular beacon HinP1I cleavage, fluorescence; inhibition, % at 10 µM; 2,300 tested, 8% active; AID 602385;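 active = average inhibition of at least 30% in the single-concentration confirmation test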
DNMT1 interf: shows spectral interference in the DNMT1 beacon assay | shares compounds with DNMT1 block | DNMT1 molecular beacon spectral interference counterscreen, fluorescence 485/520 | activation (fluorescence interference), % at 10 µM | 2,300 tested, 1% active | AID 602387;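 active = activation of at least 30% at 10 µM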;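 also: DNMT1 catalytic domain with a HinP1I cleavage step and a FAM/dabcyl DNA beacon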
Active calls of the source: *; ? = inconclusive; . = not tested or not shown.

SMILES | MBD2 DNA inh | NS3 helicase inh | Pemphigus Ab inh | SUMO1-SIM PPI | DNMT1 block | UHRF1 MBD2 ctr | DNMT1 inh conf | DNMT1 interf | others
CC[n+]1ccc(/C=C2\Sc3ccccc3N2CCCS(=O)(=O)[O-])c2ccccc21 | -10 | 6 | 103 | -18 | -3 | -9 | . | .
Cc1ccc(Cl)cc1NC(=O)C1CCCCC1C(=O)O (stereo not drawn) | 0 | -8 | 98 | -3 | 50* | -1 | 2 | 5
CCNc1ccc(Br)cc(C(=O)/C=C/c2ccc(Cl)cc2Cl)c1=O | -8 | 26 | 90 | 13 | 70* | -3 | 3 | 5
CC(NC(=O)CCC(=O)Nc1ccccc1O)c1ccccc1 (stereo not drawn) | 4 | . | 100 | 2 | -3 | 6 | . | .
O=C(Nc1nc(-c2cc(Cl)sc2Cl)cs1)c1cccs1 | 7 | 1 | 101 | 1 | -8 | -1 | . | .
CCOC(=O)c1cnc2c(ccc3ccccc32)c1NCCO | 3 | 0 | 108 | 2 | -11 | -2 | . | .
CC1(C(=O)Nc2cccc(NS(C)(=O)=O)c2)CCN1CCc1ccccc1 (stereo not drawn) | 1 | . | . | 1 | -4 | 2 | . | .
CC(C)CN(C(=O)COC(=O)c1cc2c(s1)CCC2)C1CCS(=O)(=O)C1 (stereo not drawn) | 6 | 27 | . | -2 | 96* | 19 | 2 | 0
CN(C)c1cc(-c2ccc(Cl)c(Cl)c2)oc(=O)c1Cl | -2 | 7 | 111 | 26 | 62* | 3 | 0 | -2
CC(=O)Nc1ccccc1NC(=O)c1ccc(C)cc1C | 4 | -3 | 115 | 3 | 2 | 2 | . | .
Cc1cc(OC(C(=O)O)c2ccccc2)c2c(C)c(Cc3ccccc3)c(=O)oc2c1 (stereo not drawn) | 3 | -1 | 99 | -2 | 88* | 4 | 2 | 6
CCC(=O)c1ccc(OCC(=O)OCC(=O)Nc2ccc3c(c2)OCCO3)cc1 | -6 | . | 127 | 6 | -4 | -1 | . | .
Cc1cc(C)c2nc(NC(=O)c3cccc(S(=O)(=O)N4CCc5ccccc54)c3)sc2c1 | -3 | 16 | 97 | 3 | -9 | -1 | . | .
Cn1c2ccccc2c(=O)c2c(=O)n(Cc3ccccc3)c(-c3ccc(F)cc3)nc21 | -2 | -2 | 104 | -8 | 63* | 0 | 0 | 0
O=C(Nc1c(-c2ccccc2)nc2ncccn12)c1cc2ccccc2oc1=O | 0 | -2 | 106 | 15 | -2 | 1 | . | .
N#Cc1ccc(/C=C\c2nccc3c2[nH]c2ccccc23)cc1 | 4 | -13 | 94 | 3 | -9 | -1 | . | .
O=C(Cc1ccc(F)cc1)N/N=C/c1ccccn1 | -3 | 8 | 86 | 0 | 66* | 1 | 1 | -1
CCN(CC#CCC(O)(c1ccccc1)C1CCCC1)C(C)C (stereo not drawn) | -2 | -4 | 105 | 1 | 1 | 1 | . | .
Cc1cccc(N2CCN(C(=O)CCS(=O)(=O)c3ccc(Br)cc3)CC2C)c1 (stereo not drawn) | 4 | -3 | 98 | 0 | 70* | -2 | 1 | -1
COc1ccc(C(C)(O)c2nc(-c3cncnc3)cs2)cc1 (stereo not drawn) | -1 | . | . | 4 | 2 | 1 | . | .
COn1c(=O)c(-c2ccc(Cl)cc2)[n+]([O-])c2ccccc21 | -3 | -1 | 97 | -31 | 68* | -2 | 0 | 1
O=C(NCc1ccccc1F)Nc1nnc([C@@H]2C[C@H](O)[C@@H](CO)O2)s1 | -3 | . | . | 4 | 0 | -2 | . | .
COc1ccc(NC(=O)/C=C/c2ccc(Br)o2)cn1 | 3 | 7 | 97 | -7 | 51* | 0 | -1 | 1
COc1ccc(NC(=O)COC(=O)c2c3c(nc4ccccc24)CCCC3)cc1 | -1 | -8 | . | 1 | 55* | 2 | 2 | 4
CCOC(=O)C1CCN(c2nc(C)cc(C)c2C#N)CC1 | -3 | 9 | 101 | 2 | 0 | -2 | . | .
SMILES | MBD2 DNA inh | NS3 helicase inh | Pemphigus Ab inh | SUMO1-SIM PPI | DNMT1 block | UHRF1 MBD2 ctr | DNMT1 inh conf | DNMT1 interf | others
CN(C)c1cc(-c2ccc(Cl)cc2)oc(=O)c1Cl | 6 | -2 | 111 | -22 | 0 | -4 | . | .
COc1cc(NS(=O)(=O)c2ccc(NS(=O)(=O)c3ccc(NC(C)=O)cc3)cc2)nc(OC)n1 | 2 | 0 | 110 | 7 | 2 | -1 | . | .
O=C1C(=O)c2c(ccc3ccccc23)-c2ccccc21 | 2 | . | 82 | 61* | 108* | 0 | 28 | -10 | DNMT1 interf DR=>99
O=C(CNC(=O)c1cccc(OC(F)F)c1)OCc1cc(=O)n2cc(Br)ccc2n1 | 8 | 7 | 119 | -19 | 108* | 9 | 3 | 6
COc1ccc2oc(=O)c(C(=O)NCc3ccccc3)cc2c1 | 2 | 1 | 102 | -41 | 51* | 2 | 5 | 2
O=C(Nc1ccc([N+](=O)[O-])cc1)c1ccccc1 | 1 | 10 | 109 | -19 | -3 | 1 | . | .
Cc1cc[n+](CC(=O)c2cccc([N+](=O)[O-])c2)c2ccccc12 | -1 | -30 | 117 | -30 | 53* | 1 | 43* | 5 | DNMT1 interf DR=>99
O=C(CCNc1n[nH]c(=O)[nH]c1=O)N1CCCCC1 | 1 | -3 | 102 | 0 | 0 | 3 | . | .
NC(=O)CC[C@H](NC(=O)c1ccc(F)cc1)C(=O)OCC(=O)NCc1ccc(F)cc1 | 4 | 6 | 104 | 3 | 52* | 4 | 2 | 1
Cc1oc(-c2ccc(Cl)cc2)cc1-c1nn2c(-c3ccoc3C)nnc2s1 | 7 | 42* | 100 | 20 | 93* | 23* | 5 | 1
Cc1cc(C(=O)Nc2cc(C)on2)on1 | -4 | -4 | 104 | 8 | 81* | -1 | 6 | 1
Cc1ccccc1NC(=O)CN1CCN(Cc2ccccc2)CC1 | 3 | 1 | 119 | 6 | 79* | 1 | 1 | 5
Cc1ccc(S(=O)(=O)N2CCOCC2)cc1NC(=O)CSc1nc2ccccc2c(=O)n1Cc1ccccc1 | -1 | -24 | 84 | 1 | -9 | 5 | . | .
O=C(NCCC1=CCCCC1)C(=O)NCc1ccccc1 | 1 | 1 | 94 | 2 | 4 | 4 | . | .
O=C(Nc1nc(-c2ccco2)c(-c2ccco2)s1)c1c(F)cccc1Cl | 1 | . | . | 5 | 70* | 15 | 6 | 22
O=C(COC(=O)Cc1ccc(F)cc1)NCc1ccco1 | 3 | 1 | 83 | -1 | 15 | 4 | . | .
O=C1NC(=S)N/C1=C/c1ccc(Oc2ccc(C(F)(F)F)cc2[N+](=O)[O-])c(Cl)c1 | 2 | -19 | 92 | -1 | 51* | 2 | 1 | 3
